Active and inactive are the calls of the source. No cut-off for these calls is given here. Bounds are passed on as bounds.

Drawing on ChEMBL document CHEMBL1909580, “Branched-chain C-cyano pyranonucleosides: synthesis of 3'-C-cyano & 3'-C-cyano-3'-deoxy pyrimidine pyranonucleosides as novel cytotoxic agents” (Eur J Med Chem, 2011), this text covers inhibition and IC50 for 8 compounds.

For one test, the system named is Human alphaherpesvirus 1. The test can be described thus: Antiviral activity against HSV1 infected in human HEL cells assessed as inhibition of virus-induced cytopathicity at 100 uM. The class given is functional, organism-based. The method, boiled down:
(§1)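 Confluent cell monolayers in microtiter plates were inoculated with 100 CCID50 of virus in the presence of varying test concentrations. 1 CCID50 is the virus dose infecting 50% of cultures. Cytopathicity was scored once it was complete in untreated virus-infected controls.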

In a further test the test system is Human alphaherpesvirus 2. The test can be described thus: Antiviral activity against HSV2 infected in human HEL cells assessed as inhibition of virus-induced cytopathicity at 100 uM. It is filed as functional, organism-based. The method, boiled down:
as §1
(Protection from cytopathic effect is a common read-out in antiviral testing.)

Another test concerns Vaccinia virus. The test can be described thus: Antiviral activity against Vaccinia virus infected in human HEL cells assessed as inhibition of virus-induced cytopathicity at 100 uM. The class given is functional, organism-based. As to conditions: Orthopoxvirus vaccinia. In outline:
(§2)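 Confluent cell monolayers were infected with 100 CCID50 of virus (1 CCID50 infects 50% of cultures) in the presence of varying concentrations of test compound. Virus-induced cytopathicity was scored once it was complete in the untreated infected controls.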

The subject of test [1] is Vesicular stomatitis virus. The test can be described thus: Antiviral activity against VSV infected in human HEL cells assessed as inhibition of virus-induced cytopathicity at 100 uM. It is filed as functional, organism-based. The method, boiled down:
as §2

In another test the test system is Human respirovirus 3. The experiment in a line: Antiviral activity against Parainfluenza 3 virus infected in african green monkey Vero cells assessed as inhibition of virus-induced cytopathicity at 100 uM. The class given is functional, organism-based. In outline:
as §1

The test system of test [2] is Mammalian orthoreovirus 1. The experiment in a line: Antiviral activity against Reovirus1 infected in african green monkey Vero cells assessed as inhibition of virus-induced cytopathicity at 100 uM. It is filed as functional, organism-based. In outline: as §1
In test [3] the test system is Coxsackievirus B4. The test can be described thus: Antiviral activity against Coxsackievirus B4 infected in african green monkey Vero cells assessed as inhibition of virus-induced cytopathicity at 100 uM. The class given is functional, organism-based. In outline: as §1
In a further test the test system is Punta Toro virus. The experiment in a line: Antiviral activity against Punta Toro virus infected in african green monkey Vero cells assessed as inhibition of virus-induced cytopathicity at 100 uM. The class given is functional, organism-based. The method, boiled down: as §1
In test [4] the test system is Vesicular stomatitis virus. The test can be described thus: Antiviral activity against VSV infected in human HeLa cells assessed as inhibition of virus-induced cytopathicity at 100 uM. It is filed as functional, organism-based. The method, boiled down:
as §2

Test [5] relates to Coxsackievirus B4. The experiment in a line: Antiviral activity against Coxsackievirus B4 infected in human HeLa cells assessed as inhibition of virus-induced cytopathicity at 100 uM. It is filed as functional, organism-based. The method, boiled down: as §1
The subject of test [6] is Respiratory syncytial virus. The experiment in a line: Antiviral activity against RSV infected in human HeLa cells assessed as inhibition of virus-induced cytopathicity at 100 uM. The class given is functional, organism-based. In outline:
as §1

In test [7] the test system is Influenza A virus. The experiment in a line: Antiviral activity against influenza A virus H1N1 infected in MDCK cells assessed as inhibition of virus-induced cytopathicity at 100 uM. It is filed as functional, organism-based. The method, boiled down:
as §2

Test [8] relates to Influenza A virus. The test can be described thus: Antiviral activity against influenza A virus H3N2 infected in MDCK cells assessed as inhibition of virus-induced cytopathicity at 100 uM. It is filed as functional, organism-based. In outline: as §2
The subject of the next test is Influenza B virus. The test can be described thus: Antiviral activity against influenza B virus infected in MDCK cells assessed as inhibition of virus-induced cytopathicity at 100 uM. It is filed as functional, organism-based. In outline:
as §2

A further test relates to Feline coronavirus. The experiment in a line: Antiviral activity against Feline coronavirus infected in feline CRFK cells assessed as inhibition of virus-induced cytopathicity at 100 uM. The class given is functional, organism-based. The method, boiled down:
as §1

In the next test the test system is Felid alphaherpesvirus 1. The test can be described thus: Antiviral activity against Feline herpesvirus infected in […] cells assessed as inhibition of virus-induced cytopathicity at 100 uM. It is filed as functional, organism-based.
In test [9] the test system is Human immunodeficiency virus 1. The experiment in a line: Antiviral activity against HIV1 3B infected in CEM cells assessed as inhibition of virus-induced cytopathicity at 100 uM. The class given is functional, organism-based. As to conditions: CCRF-CEM. The method, boiled down: (§3)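 Virus stocks were titrated in CEM cells as CCID50. CEM cells at ~3 × 10^5 cells/ml were infected with ~100 CCID50 and immediately added to wells holding various test concentrations. After 4 days at 37 °C, giant cell formation was scored microscopically.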

For test [10], the system named is Human immunodeficiency virus 2. The test can be described thus: Antiviral activity against HIV-2 ROD infected in CEM cells assessed as inhibition of virus-induced cytopathicity at 100 uM. The class given is functional, organism-based. As to conditions: ISOLATE ROD, CCRF-CEM. The method, boiled down:
as §3

Another test deals with L1210. The experiment in a line: Cytostatic activity against mouse L1210 cells. It is filed as functional, cell-based. The method, boiled down:
(§4)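 Cell proliferation was measured with the test agents present. IC50 is the concentration giving 50% inhibition of proliferation, given as the mean ± S.D. of 2–3 independent experiments.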

The next test relates to CCRF-CEM. The experiment in a line: Cytostatic activity against human CEM cells. It is filed as functional, cell-based. In outline:
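Uninfected CEM cells were run in parallel with the HIV assay for 4 days at 37 °C. IC50 is the concentration inhibiting cell proliferation by 50%, given as the mean ± S.D. of 2–3 independent experiments.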

Another test relates to HeLa. The test can be described thus: Cytostatic activity against human HeLa cells. The class given is functional, cell-based. In outline: as §4

As a reminder, the IC50 is the concentration at which inhibition is half-maximal. As to `N#C[C@]1(O)[C@H](O)[C@@H](CO)O[C@@H](n2ccc(N)nc2=O)[C@@H]1O`, the inhibition entry (in the test with Human alphaherpesvirus 1; in the test on Human alphaherpesvirus 2; with Vaccinia virus; in test [1]; with Human respirovirus 3; in test [2]) was “inactive” each time. The inhibition result (with Coxsackievirus B4 [3]; with Punta Toro virus; in test [4]; with Coxsackievirus B4 [5]; in [6]; in the test on Influenza A virus [7]) was “inactive” in each case. Also, the inhibition entry (in the test with Influenza A virus [8]; with Influenza B virus; in the test on Feline coronavirus; in the test on Felid alphaherpesvirus 1; in [9]; in test [10]) was “inactive” throughout. For the same compound, the IC50 in the test with L1210 was 147 µM; in the test on CCRF-CEM it was greater than 500 µM; with HeLa, 377 µM.

For the compound `N#C[C@H]1[C@@H](O)[C@H](n2cc(F)c(O)nc2=O)O[C@H](CO)[C@H]1O`, the inhibition result (in the test with Human alphaherpesvirus 1; with Human alphaherpesvirus 2; in the test with Vaccinia virus; in test [1]; in the test on Human respirovirus 3; in [2]) was “inactive” in each case. The inhibition result (with Coxsackievirus B4 [3]; with Punta Toro virus; in [4]; in the test with Coxsackievirus B4 [5]; in test [6]; in the test on Influenza A virus [7]) was “inactive” throughout. Moreover, the inhibition entry (in the test on Influenza A virus [8]; in the test with Influenza B virus; in the test on Feline coronavirus; in the test on Felid alphaherpesvirus 1; in test [9]; in test [10]) was “inactive” each time. For the same compound, the IC50 in the test with L1210 is 550 µM; with CCRF-CEM it was greater than 500 µM; in the test on HeLa, 819 µM.

As for `Cc1cn([C@@H]2O[C@H](CO)[C@@H](O)[C@@](O)(C#N)[C@H]2O)c(=O)nc1O`, the inhibition entry (in the test on Human alphaherpesvirus 1; in the test with Human alphaherpesvirus 2; with Vaccinia virus; in test [1]; in the test on Human respirovirus 3; in test [2]) was “inactive” throughout. Also, the inhibition entry (in the test with Coxsackievirus B4 [3]; in the test on Punta Toro virus; in test [4]; in the test on Coxsackievirus B4 [5]; in test [6]; in the test on Influenza A virus [7]) was “inactive” each time. The inhibition entry (in the test on Influenza A virus [8]; in the test with Influenza B virus; in the test with Feline coronavirus; in the test on Felid alphaherpesvirus 1; in [9]; in test [10]) was “inactive” throughout. In addition, the concentration for half-maximal inhibition (IC50) in the test with L1210 is 539 µM; with CCRF-CEM it was greater than 500 µM; in the test with HeLa, greater than 500 µM.

`N#C[C@H]1[C@@H](O)[C@H](n2ccc(N)nc2=O)O[C@H](CO)[C@H]1O`: the inhibition result (in the test with Human alphaherpesvirus 1; in the test on Human alphaherpesvirus 2; in the test on Vaccinia virus; in test [1]; in the test with Human respirovirus 3; in [2]) was “inactive” in each case. The inhibition result (in the test with Coxsackievirus B4 [3]; with Punta Toro virus; in test [4]; in the test on Coxsackievirus B4 [5]; in test [6]; in the test with Influenza A virus [7]) was “inactive” each time. Also, the inhibition entry (in the test with Influenza A virus [8]; in the test on Influenza B virus; with Feline coronavirus; in the test on Felid alphaherpesvirus 1; in test [9]; in [10]) was “inactive” in each case. In addition, the IC50 in the test with L1210, in the test with CCRF-CEM and in the test with HeLa was greater than 750 µM in each case.

Consider `Cc1cn([C@@H]2O[C@H](CO)[C@@H](O)[C@@H](C#N)[C@H]2O)c(=O)nc1O`, for which the inhibition result (with Human alphaherpesvirus 1; with Human alphaherpesvirus 2; in the test on Vaccinia virus; in test [1]; with Human respirovirus 3; in test [2]) was “inactive” throughout. For the same compound, the inhibition entry (in the test on Coxsackievirus B4 [3]; with Punta Toro virus; in test [4]; in the test with Coxsackievirus B4 [5]; in [6]; in the test with Influenza A virus [7]) was “inactive” in each case. The inhibition entry (in the test with Influenza A virus [8]; in the test with Influenza B virus; in the test with Feline coronavirus; with Felid alphaherpesvirus 1; in [9]; in test [10]) was “inactive” throughout. The IC50 in the test on L1210, in the test with CCRF-CEM and in the test with HeLa was greater than 750 µM each time.

On to `N#C[C@]1(O)[C@H](O)[C@@H](CO)O[C@@H](n2cc(F)c(O)nc2=O)[C@@H]1O`, for which the inhibition entry (with Human alphaherpesvirus 1; in the test with Human alphaherpesvirus 2; in the test on Vaccinia virus; in test [1]; in the test with Human respirovirus 3; in test [2]) was “inactive” throughout. Moreover, the inhibition result (in the test on Coxsackievirus B4 [3]; in the test on Punta Toro virus; in [4]; with Coxsackievirus B4 [5]; in [6]; in the test with Influenza A virus [7]) was “inactive” each time. Further, the inhibition entry (in the test on Influenza A virus [8]; in the test on Influenza B virus; with Feline coronavirus; in the test with Felid alphaherpesvirus 1; in test [9]; in test [10]) was “inactive” throughout. Also, the values for the IC50 with L1210, in the test on CCRF-CEM and in the test with HeLa were 1.9 µM, 32 µM and 4.5 µM, respectively.

On to `N#C[C@H]1[C@@H](O)[C@H](n2ccc(O)nc2=O)O[C@H](CO)[C@H]1O`, for which the inhibition entry (in the test on Human alphaherpesvirus 1; in the test with Human alphaherpesvirus 2; with Vaccinia virus; in test [1]; with Human respirovirus 3; in test [2]) was “inactive” throughout. For the same compound, the inhibition entry (in the test with Coxsackievirus B4 [3]; in the test on Punta Toro virus; in test [4]; in the test on Coxsackievirus B4 [5]; in test [6]; in the test on Influenza A virus [7]) was “inactive” each time. Moreover, the inhibition entry (with Influenza A virus [8]; in the test on Influenza B virus; with Feline coronavirus; in the test with Felid alphaherpesvirus 1; in test [9]; in test [10]) was “inactive” throughout. Moreover, the IC50 with L1210 was greater than 500 µM; with CCRF-CEM, greater than 500 µM; with HeLa it was 811 µM.

As to `O=c1[nH]cc(F)c(=O)[nH]1` [FLUOROURACIL], the IC50 in the test with L1210 is 0.49 µM; with CCRF-CEM, 18 µM; with HeLa, 0.54 µM.
